Measured values taken from ChEMBL document CHEMBL1275598, “In vitro activity of ceftaroline against community-associated methicillin-resistant, vancomycin-intermediate, vancomycin-resistant, and daptomycin-nonsusceptible Staphylococcus aureus isolates” (2010).
Converted amounts (≈) assume the structure as drawn.

Experiments:
Assay type in all cases: functional
[1] = test system: Staphylococcus aureus; experiment: Antimicrobial activity against vancomycin resistant Staphylococcus aureus VRS-5 expressing SCCmec type 2 element by microdilution method
Summary of the method: (§1)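 Broth microdilution per CLSI in cation-adjusted Mueller-Hinton broth. Antibiotic powders were reconstituted per CLSI. The MIC was read visually as the lowest drug concentration with no visible growth. S. aureus ATCC 29213 and E. faecalis ATCC 29212 served as control strains. VISA and VRSA isolates came from the NARSA program.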

[2] = test system: Staphylococcus aureus; experiment: Antimicrobial activity against vancomycin-intermediate Staphylococcus aureus assessed as resistant isolates by microdilution method
Summary of the method: (§2)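 CLSI broth microdilution MICs in cation-adjusted Mueller-Hinton broth, read visually as the lowest concentration with no visible growth. Percent of isolates classed susceptible or resistant was assigned using CLSI breakpoints.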

[3] = test system: Staphylococcus aureus; experiment: Antimicrobial activity against daptomycin-nonsusceptible Staphylococcus aureus assessed as susceptible isolates by microdilution method
Summary of the method: (§3)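 MICs by CLSI broth microdilution in cation-adjusted Mueller-Hinton broth, read visually as the lowest concentration with no visible growth. Percentages of susceptible or resistant isolates assigned using CLSI breakpoints. Isolates: CA-MRSA (n = 92, positive within 48 h of admission) and DNSSA (n = 7, blood).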

[4] = test system: Staphylococcus aureus; experiment: Antimicrobial activity against vancomycin-resistant Staphylococcus aureus assessed as susceptible isolates by microdilution method; summary of the method: as §2
[5] = test system: Staphylococcus aureus; experiment: Antimicrobial activity against vancomycin resistant Staphylococcus aureus VRS-6 expressing SCCmec type 2 element by microdilution method; summary of the method: as §1
[6] = test system: Staphylococcus aureus; experiment: Antimicrobial activity against vancomycin resistant Staphylococcus aureus VRS-8 expressing SCCmec element by microdilution method; summary of the method: as §1
[7] = test system: Staphylococcus aureus; experiment: Antimicrobial activity against vancomycin resistant Staphylococcus aureus VRS-3 expressing SCCmec type 4 element by microdilution method; summary of the method: as §1
[8] = test system: Staphylococcus aureus; experiment: Antimicrobial activity against vancomycin intermediate Staphylococcus aureus NRS-126 expressing SCCmec type 2 element by microdilution method
Summary of the method: (§4)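 MIC by broth microdilution in cation-adjusted Mueller-Hinton broth, following CLSI guidelines; antibiotic powders reconstituted per CLSI. Read visually as the lowest drug concentration well with no visible growth. S. aureus ATCC 29213 and E. faecalis ATCC 29212 served as control strains. CA-MRSA: hospital patients culture-positive within 48 h of admission. DNSSA: patient blood isolates. VISA: obtained from the NARSA program.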

[9] = test system: Staphylococcus aureus; experiment: Antimicrobial activity against vancomycin intermediate Staphylococcus aureus NRS-403 expressing SCCmec type 2 element by microdilution method; summary of the method: as §4
[10] = test system: Staphylococcus aureus; experiment: Antimicrobial activity against community-acquired methicillin-resistant Staphylococcus aureus by microdilution method; summary of the method: as §4
[11] = test system: Staphylococcus aureus; experiment: Antimicrobial activity against vancomycin intermediate Staphylococcus aureus NRS-26 expressing SCCmec type 2 element by microdilution method; summary of the method: as §4
[12] = test system: Staphylococcus aureus; experiment: Antimicrobial activity against vancomycin intermediate Staphylococcus aureus NRS-3 expressing SCCmec type 2 element by microdilution method; summary of the method: as §4
[13] = test system: Staphylococcus aureus; experiment: Antimicrobial activity against vancomycin-intermediate Staphylococcus aureus assessed as susceptible isolates by microdilution method
Summary of the method: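 CLSI broth microdilution in cation-adjusted Mueller-Hinton broth. MIC is the lowest concentration well with no visible growth, read by eye. Isolates were classed susceptible from CLSI breakpoints. S. aureus ATCC 29213 and E. faecalis ATCC 29212 were used as MIC control strains.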

[14] = test system: Staphylococcus aureus; experiment: Antimicrobial activity against vancomycin intermediate Staphylococcus aureus NRS-22 expressing SCCmec type 2 element by microdilution method; summary of the method: as §4
[15] = test system: Staphylococcus aureus; experiment: Antimicrobial activity against vancomycin-intermediate Staphylococcus aureus by microdilution method; summary of the method: as §1
[16] = test system: Staphylococcus aureus; experiment: Bactericidal activity against daptomycin-nonsusceptible Staphylococcus aureus assessed as antibiotic concentration that reduced the number of viable cells by =>99.9% by colony count method
Summary of the method: (§5)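 MBC per CLSI guidelines. It was taken as the antibiotic concentration giving ≥99.9% reduction in viable cells, based on colony counts from the growth control well and rejection values from Pearson's tables.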

[17] = test system: Staphylococcus aureus; experiment: Antimicrobial activity against vancomycin intermediate Staphylococcus aureus NRS-51 expressing SCCmec type 2 element by microdilution method; summary of the method: as §4
[18] = test system: Staphylococcus aureus; experiment: Antimicrobial activity against vancomycin intermediate Staphylococcus aureus NRS-118 expressing SCCmec type 1 element by microdilution method; summary of the method: as §4
[19] = test system: Staphylococcus aureus; experiment: Antimicrobial activity against vancomycin intermediate Staphylococcus aureus NRS-68 expressing SCCmec type 2 element by microdilution method; summary of the method: as §4
[20] = test system: Staphylococcus aureus; experiment: Antimicrobial activity against vancomycin intermediate Staphylococcus aureus NRS-17 expressing SCCmec type 2 element by microdilution method; summary of the method: as §4
[21] = test system: Staphylococcus aureus; experiment: Antimicrobial activity against vancomycin intermediate Staphylococcus aureus NRS-402 expressing SCCmec type 2 element by microdilution method; summary of the method: as §4
[22] = test system: Staphylococcus aureus; experiment: Antimicrobial activity against vancomycin intermediate Staphylococcus aureus NRS-19 expressing SCCmec type 2 element by microdilution method; summary of the method: as §4
[23] = test system: Staphylococcus aureus; experiment: Antimicrobial activity against vancomycin resistant Staphylococcus aureus VRS-1 expressing SCCmec type 2 element by microdilution method; summary of the method: as §1
[24] = test system: Staphylococcus aureus; experiment: Antimicrobial activity against vancomycin intermediate Staphylococcus aureus NRS-74 expressing SCCmec type 2 element by microdilution method; summary of the method: as §4
[25] = test system: Staphylococcus aureus; experiment: Antimicrobial activity against vancomycin resistant Staphylococcus aureus VRS-9 expressing SCCmec type 2 element by microdilution method; summary of the method: as §1
[26] = test system: Staphylococcus aureus; experiment: Antimicrobial activity against vancomycin resistant Staphylococcus aureus VRS-4 expressing SCCmec type 4 element by microdilution method; summary of the method: as §1
[27] = test system: Staphylococcus aureus; experiment: Antimicrobial activity against community-acquired methicillin-resistant Staphylococcus aureus assessed as resistant isolates by microdilution method; summary of the method: as §3
[28] = test system: Staphylococcus aureus; experiment: Antimicrobial activity against vancomycin intermediate Staphylococcus aureus NRS-27 expressing SCCmec type 2 element by microdilution method; summary of the method: as §4
[29] = test system: Staphylococcus aureus; experiment: Antimicrobial activity against vancomycin-resistant Staphylococcus aureus by microdilution method; summary of the method: as §1
[30] = test system: Staphylococcus aureus; experiment: Antimicrobial activity against vancomycin-resistant Staphylococcus aureus assessed as resistant isolates by microdilution method; summary of the method: as §2
[31] = test system: Staphylococcus aureus; experiment: Antimicrobial activity against vancomycin resistant Staphylococcus aureus VRS-7 expressing SCCmec element by microdilution method; summary of the method: as §1
[32] = test system: Staphylococcus aureus; experiment: Antimicrobial activity against vancomycin resistant Staphylococcus aureus VRS-10 expressing SCCmec type 2 element by microdilution method; summary of the method: as §1
[33] = test system: Staphylococcus aureus; experiment: Antimicrobial activity against community-acquired methicillin-resistant Staphylococcus aureus assessed as susceptible isolates by microdilution method; summary of the method: as §3
[34] = test system: Staphylococcus aureus; experiment: Antimicrobial activity against daptomycin-nonsusceptible Staphylococcus aureus by microdilution method; conditions: Staphylococcus aureus; summary of the method: as §4
[35] = test system: Staphylococcus aureus; experiment: Antimicrobial activity against vancomycin intermediate Staphylococcus aureus NRS-4 expressing SCCmec type 2 element by microdilution method; summary of the method: as §4
[36] = test system: Staphylococcus aureus; experiment: Antimicrobial activity against vancomycin intermediate Staphylococcus aureus NRS-404 expressing SCCmec type 2 element by microdilution method; summary of the method: as §4
[37] = test system: Staphylococcus aureus; experiment: Antimicrobial activity against vancomycin intermediate Staphylococcus aureus NRS-73 expressing SCCmec type 4d element by microdilution method; summary of the method: as §4
[38] = test system: Staphylococcus aureus; experiment: Antimicrobial activity against vancomycin intermediate Staphylococcus aureus NRS-23 expressing SCCmec type 2 element by microdilution method; summary of the method: as §4
[39] = test system: Staphylococcus aureus; experiment: Antimicrobial activity against vancomycin resistant Staphylococcus aureus VRS-2 expressing SCCmec type 2 element by microdilution method; summary of the method: as §1
[40] = test system: Staphylococcus aureus; experiment: Bactericidal activity against vancomycin-intermediate Staphylococcus aureus assessed as antibiotic concentration that reduced the number of viable cells by =>99.9% by colony count method; summary of the method: as §5
[41] = test system: Staphylococcus aureus; experiment: Bactericidal activity against community-acquired methicillin-resistant Staphylococcus aureus assessed as antibiotic concentration that reduced the number of viable cells by =>99.9% by colony count method
Summary of the method: (§6)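 MBC per CLSI following microdilution in cation-adjusted Mueller-Hinton broth. Defined as the concentration giving ≥99.9% reduction in viable cells, judged from colony counts of the growth control well against Pearson rejection-value tables. CA-MRSA isolates were hospital patients' isolates with positive MRSA culture within 48 h of admission.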

[42] = test system: Staphylococcus aureus; experiment: Antimicrobial activity against vancomycin intermediate Staphylococcus aureus NRS-18 expressing SCCmec type 2 element by microdilution method; summary of the method: as §4
[43] = test system: Staphylococcus aureus; experiment: Antimicrobial activity against vancomycin intermediate Staphylococcus aureus NRS-24 expressing SCCmec type 2 element by microdilution method; summary of the method: as §4
[44] = test system: Staphylococcus aureus; experiment: Bactericidal activity against vancomycin-resistant Staphylococcus aureus assessed as antibiotic concentration that reduced the number of viable cells by =>99.9% by colony count method; conditions: Staphylococcus aureus; summary of the method: as §6
[45] = test system: Staphylococcus aureus; experiment: Antimicrobial activity against daptomycin-nonsusceptible Staphylococcus aureus assessed as resistant isolates by microdilution method; summary of the method: as §3
[46] = test system: Staphylococcus aureus; experiment: Antimicrobial activity against vancomycin intermediate Staphylococcus aureus NRS-76 expressing SCCmec type 2 element by microdilution method; summary of the method: as §1

## CCC[C@@H]1C[C@@H](C(=O)N[C@@H]([C@H]2O[C@H](SC)[C@H](O)[C@@H](O)[C@H]2O)[C@H](C)Cl)N(C)C1 [CLINDAMYCIN]
[1]
  MIC: > 64 µg/mL
[2]
  Activity: 83%
[3]
  Activity: 14%
[4]
  Activity: 0%
[5]
  MIC: > 64 µg/mL
[6]
  MIC: > 64 µg/mL
[7]
  MIC: > 64 µg/mL
[8]
  MIC: > 64 µg/mL
[9]
  MIC: > 64 µg/mL
[10]
  MIC50: 0.12 µg/mL (≈ 0.282 µM)
  MIC90: > 64 µg/mL
[11]
  MIC: > 64 µg/mL
[12]
  MIC: > 64 µg/mL
[13]
  Activity: 17%
[14]
  MIC: > 64 µg/mL
[15]
  MIC50: > 64 µg/mL
  MIC90: > 64 µg/mL
[16]
  MBC50: >64 µg/mL
[17]
  MIC: > 64 µg/mL
[18]
  MIC: > 64 µg/mL
[19]
  MIC: > 64 µg/mL
[20]
  MIC: 0.06 µg/mL (≈ 0.141 µM)
[21]
  MIC: > 64 µg/mL
[22]
  MIC: > 64 µg/mL
[23]
  MIC: > 64 µg/mL
[24]
  MIC: > 64 µg/mL
[25]
  MIC: > 64 µg/mL
[26]
  MIC: > 64 µg/mL
[27]
  Activity: 36%
[28]
  MIC: > 64 µg/mL
[29]
  MIC: > 64 µg/mL
  MIC50: > 64 µg/mL
  MIC90: > 64 µg/mL
[30]
  Activity: 100%
[31]
  MIC: > 64 µg/mL
[32]
  MIC: > 64 µg/mL
[33]
  Activity: 64%
[34]
  MIC50: > 64 µg/mL
[35]
  MIC: > 64 µg/mL
[36]
  MIC: 0.06 µg/mL (≈ 0.141 µM)
[37]
  MIC: 0.06 µg/mL (≈ 0.141 µM)
[38]
  MIC: > 64 µg/mL
[39]
  MIC: > 64 µg/mL
[40]
  MBC50: >64 µg/mL
  MBC90: >64 µg/mL
[40]; Staphylococcus aureus
  MBC: > 0.12 µg/mL
[41]
  MBC50: 8 µg/mL (≈ 18.8 µM)
[41]; Staphylococcus aureus
  MBC: > 1 µg/mL
[42]
  MIC: > 64 µg/mL
[43]
  MIC: > 64 µg/mL
[44]
  MBC: > 64 µg/mL
[45]
  Activity: 86%
[46]
  MIC: 0.06 µg/mL (≈ 0.141 µM)
